PAFAH1B2 FP inh: PAFAH1B2 enzyme inhibitors, primary screen, biochemical, fluorescence polarization, human | Platelet-activating factor acetylhydrolase IB subunit alpha2 (Homo sapiens), P68402 | recombinant PAFAH1B2, FP-rhodamine activity probe | inhibition, % at 3.39 µM | 1.2% of 340,000 active | AID 492953, 2010;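 active means inhibition above the mean of all tested compounds plus 3 SD, cut at about 24% in these data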;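 further: 0% = enzyme with DMSO and 100% = wells lacking PAFAH1B2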
Apaf1 inhib: inhibitors of human Apaf-1 apoptosome, primary screen, biochemical, DEVD-Rh110 fluorescence, uHTS. Apoptotic protease-activating factor 1 (Homo sapiens), O14727. reconstituted apoptosome caspase-3 activity. inhibition, % at 20 µM. 0.71% of 330,000 active. AID 489030, 2010; active means inhibition of at least 40% at 20 µM;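 further: plate controls were DMSO wells for no effect and DEVD-CHO caspase inhibitor wells for full effect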
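System: Apoptosome proteins | Medium: Hepes pH 7.5 with detergent and BSA | Also added: Cytochrome c trigger plus (Z-DEVD)2-Rh110 caspase-3 substrate | Incubation: 30 min compound preincubation, 50 min activation, room temperature | Detection: Rhodamine 110 fluorescence at Ex 480/Em 540 nm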
pPAFAH inh: pPAFAH enzyme inhibitors, primary screen, biochemical, fluorescence polarization, human; inhibition, % at 3.39 µM; Platelet-activating factor acetylhydrolase (Homo sapiens), Q13093; recombinant pPAFAH, FP-rhodamine probe fluorescence polarization; AID 463082, 2010; 1.5% of 330,000 active;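 active means inhibition above the mean inhibition across the screen plus 3 SD, cut at about 25% in these data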;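 further: inhibitors block binding of the rhodamine activity-based probe so polarization drops; 0% = enzyme with DMSO and 100% = wells lacking pPAFAH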
PAFAH1B3 FP inh: PAFAH1B3 enzyme inhibitors, primary screen, biochemical, fluorescence polarization, human | 0.28% of 340,000 active | inhibition, % at 3.39 µM | Platelet-activating factor acetylhydrolase IB subunit alpha1 (Homo sapiens), Q15102 | recombinant PAFAH1B3, FP-rhodamine probe | AID 492972, 2010;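 active means inhibition above the screen-wide average of all tested compounds plus 3 SD, cut at about 25% in these data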;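 further: 0% = enzyme with DMSO only and 100% = wells lacking PAFAH1B3 protein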
PAFAH2 inh: PAFAH2 enzyme inhibitors, primary screen, biochemical, fluorescence polarization, human. recombinant PAFAH2, FP-rhodamine activity probe. 0.99% of 340,000 active. inhibition, % at 3.39 µM. Platelet-activating factor acetylhydrolase 2, cytoplasmic (Homo sapiens), Q99487;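 active means inhibition above the mean over all tested compounds plus 3 SD, cut at about 30% in these data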;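 further: inhibitors block probe labeling of enzyme so polarization drops; 0% = enzyme with DMSO and 100% = wells lacking PAFAH2 protein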
PAFAH1B3 confirm: PAFAH1B3 enzyme inhibitors, confirmation, biochemical, fluorescence polarization, human; shares compounds with PAFAH1B3 FP inh; recombinant PAFAH1B3, FP-Rh activity-based probe; inhibition, % at 3.39 µM; 30% of 390 active;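 active means average inhibition over triplicate runs above the hit cutoff set in the earlier primary screen, cut at about 25% in these data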;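 further: 0% = enzyme with DMSO and 100% = wells lacking PAFAH1B3 protein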
* hit, by the source's call; . = no result given. Compounds with a hit are over-represented: about 3.1% of the library has one in this group of screens.

SMILES	PAFAH1B2 FP inh	Apaf1 inhib	pPAFAH inh	PAFAH1B3 FP inh	PAFAH2 inh	PAFAH1B3 confirm
O=C1ON=C(c2ccccc2)/C1=C/c1ccc(O)c(O)c1	8.1	11.6	7.3	29.3*	10.1	46.6*
Cc1nc(C)c(C(=O)Nc2cccc(C)c2C)s1	4.1	-2.8	1.4	15.2	3.7	.
O=C(CNC(=O)c1ccccc1)OCCCOC(=O)CNC(=O)c1ccccc1	-1.6	-1.9	8.7	6.2	2.5	.
CNc1oc(-c2ccccc2F)nc1S(=O)(=O)c1ccc(C)cc1	-0.9	8.3	-7.0	-0.7	-1.7	.
CC(C)c1ccc(OCC(=O)NNC(=S)NC(=O)c2ccco2)c(Br)c1	17.9	13.4	9.0	26.9*	8.4	8.7
COc1ccc(-c2sc3ccc(OC)cc3c2C#CCCO)cc1	-2.4	34.3	-2.6	0.0	-8.3	.
Cc1ccccc1N(C=O)c1ccccc1C	3.2	.	.	5.9	4.5	.
CC1CCCC(C)N1C(=O)COC(=O)/C=C/c1ccc(Br)o1 (stereo not drawn)	8.5	17.3	13.7	4.4	12.7	.
CCOC(=O)c1c(C)[nH]c(C)c1C(=O)COC(=O)c1ccc([N+](=O)[O-])s1	18.2	25.3	18.4	45.5*	17.0	13.8
CN(C)c1nc(-c2cn(CCC#N)c3ccccc23)cs1	2.5	7.9	2.1	6.7	-3.9	.
O=C(N1CCCCC1)C12CC3CC(C1)CC(C(=O)N1CCCCC1)(C3)C2	3.5	-23.3	7.8	39.3*	0.1	9.8
COc1cc(NS(=O)(=O)c2ccc(NC(=S)NC(=O)/C=C/c3ccco3)cc2)ncn1	9.4	8.9	.	29.5*	26.6	16.8
Cc1ccc(NC(=O)NNC(=O)c2cc3ccccc3cc2O)cc1	20.9	4.6	21.4	46.2*	-13.0	75.6*
O=C(Nc1ccc2c(c1)OCCO2)c1ccco1	0.0	4.5	-2.5	7.6	6.5	.
CC(=O)Nc1ccc(N2C(=O)CSC2c2ccc([N+](=O)[O-])cc2)cc1 (stereo not drawn)	10.6	-1.3	4.7	-0.8	4.3	.
COc1ccccc1NC(=O)NNC(=O)c1cc2ccccc2cc1O	9.8	12.0	22.1	31.8*	1.5	44.6*
COc1ccc(CNC(=S)Nc2ccccc2)cc1	1.9	2.0	1.9	3.7	3.4	.
CCOC(=O)CN1CC(C)(C)N(CC(=O)OCC)CC1(C)C	1.6	.	.	1.6	-1.1	.
CCN(CC)c1ccc(/C=N/NC(=O)c2ccc3nc[nH]c3c2)c(O)c1	23.1	10.4	17.0	26.5*	19.3	22.3
CCN1/C(=C\c2ccc3cc(C)ccc3[n+]2CC)Sc2cc(C)c(C)cc21	-80.9	.	.	-1.7	-7.8	.
Cc1cccc(NC(=O)CN2C(=O)N/C(=C\c3ccc(-c4cccc(C(=O)O)c4)o3)C2=O)c1	7.7	3.3	10.5	81.1*	5.7	76.3*
COCC(C)NC(=O)c1ccc2c(c1)S(=O)(=O)c1ccccc1C2=O (stereo not drawn)	1.7	7.9	2.6	9.7	5.0	.
CNc1ncnc(Sc2nc(N)nc3nc[nH]c23)c1[N+](=O)[O-]	-1.4	.	.	2.7	6.2	.
O=C(N/N=C/c1cccc([N+](=O)[O-])c1)C(=O)N1CCCCCC1	0.8	13.7	-1.4	4.0	0.1	.
Cc1nc2ccc(C(=O)N/N=C/c3cc([N+](=O)[O-])ccc3O)cc2[nH]1	6.8	-12.3	13.4	26.6*	1.1	23.6
SMILES	PAFAH1B2 FP inh	Apaf1 inhib	pPAFAH inh	PAFAH1B3 FP inh	PAFAH2 inh	PAFAH1B3 confirm
CCN(CC)S(=O)(=O)c1ccc(OC)c(NC(=O)c2cc(=O)[nH]c3ccccc23)c1	4.3	4.5	0.2	0.8	-4.6	.
O=C(NNC(=O)c1ccc2ccccc2c1O)NC1CCCCC1	11.1	1.1	.	30.1*	2.6	24.8
C=CCn1c(O)c(N=Nc2ccccc2O)c2ccccc21	13.4	-1.6	14.0	26.2*	4.2	12.6
Cc1cccc(NC(=O)NNC(=O)c2ccc3ccccc3c2O)c1	18.2	10.8	.	42.5*	-5.8	81.7*
N#Cc1cc2c(nc1SCC(=O)N1CCOCC1)CCCCC2	-2.2	-10.2	13.6	26.1*	0.9	8.9
COC(=O)CCC(=O)OC1(C)C(=O)C=C2C=C(C3CC3)N(CCc3c[nH]c4ccccc34)C=C2C1=O (stereo not drawn)	-3.2	28.4	11.3	5.8	2.4	.
O=C(COC(=O)c1cc(-c2cccc3ccccc23)nc2ccccc12)NC1CCS(=O)(=O)C1 (stereo not drawn)	21.3	15.8	15.5	28.6*	25.3	13.7
Cc1cc(C)c(C)c(S(=O)(=O)NCC(=O)NCC2CCCCC2)c1C	5.6	13.0	-0.8	-5.0	4.8	.
COC(=O)c1ccc(CNC(=O)COC(=O)CCN2C(=O)C3CC=CCC3C2=O)cc1 (stereo not drawn)	-1.3	0.3	7.4	-1.7	-1.7	.
O=C1C=C(N(CCO)Cc2ccccc2)c2ccccc2C1=O	9.7	.	.	43.8*	20.4	28.9*
Cc1onc(-c2ccccc2Cl)c1C(=O)NCc1cccnc1	0.6	-5.3	-10.1	11.2	1.5	.
CCOc1ccc(S(=O)(=O)NCc2ccc3c(c2)OCO3)cc1NC(C)=O	-2.1	-2.6	4.1	-1.5	1.2	.
CCCc1cc(=O)oc2cc(OCC(=O)NCCc3c[nH]c4ccccc34)ccc12	5.8	-9.9	0.6	-1.0	-2.0	.

Screening data: PubChem BioAssay, several laboratories
